# Measured values reported in ChEMBL document CHEMBL4316593 (Eur J Med Chem, 2019).
# System: U-87 MG
# Experiment: Cell cycle arrest in human U87 cells assessed as change in GADD45A gene expression at cytotoxic IC50 measured after 48 hrs […] relative to control
# Type: functional, U-87MG ATCC
# Procedure, shortened: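 U87 expression profiling. Cells incubated 48hrs at 37°C, 5% CO₂ with the IC₅₀ concentration, alongside a cisplatin and an untreated control, in triplicate. RNA was isolated by one common protocol and profiled. DEGs were called with DESeq2 (q < 0.05, fold change > 1.5) and expressed as fold change versus untreated.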
smiles,measurement,value
CC(=O)C(=NNc1ccccc1C#N)C(C)=O,fold change (FC),-0.9679
